Rows were chosen to be rich in hits. Some 1.6% of all compounds tested hit in one or more screens of this group.
FID counter – compounds displacing fluorescent DNA intercalator, primary screen, artefact control for HCV NS3 helicase inhibitor project, biochemical, FID fluorescence | DNA fluorescent intercalator displacement | hit rate 0.17% among 290,000 | inhibition, % at 7.9 µM; in the data active means inhibition above about 37%;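 further: 0% = vehicle and 100% = reference compound; higher means more ethidium bromide displaced from hairpin DNA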
RAD52 inh – RAD52 DNA annealing inhibitors, primary screen, biochemical, FRET, single point, set 2; DNA repair protein RAD52 homolog (Homo sapiens), P43351; recombinant RAD52 DNA annealing, FRET fluorescence; inhibition, % at 18.7 µM; hit rate 0.46% among 360,000;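 active means every replicate showing at least 50% inhibition; inconclusive means mean inhibition at least 50% but not in every replicate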
Apaf1 inhib – inhibitors of human Apaf-1 apoptosome, primary screen, biochemical, DEVD-Rh110 fluorescence, uHTS; inhibition, % at 20 µM; Apoptotic protease-activating factor 1 (Homo sapiens), O14727; reconstituted apoptosome caspase-3 activity; hit rate 0.71% among 330,000; active means inhibition of at least 40% at 20 µM;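 further: plate controls were DMSO wells for no effect and DEVD-CHO caspase inhibitor wells for full effect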
Target sequence (O14727 whole entry, looked up): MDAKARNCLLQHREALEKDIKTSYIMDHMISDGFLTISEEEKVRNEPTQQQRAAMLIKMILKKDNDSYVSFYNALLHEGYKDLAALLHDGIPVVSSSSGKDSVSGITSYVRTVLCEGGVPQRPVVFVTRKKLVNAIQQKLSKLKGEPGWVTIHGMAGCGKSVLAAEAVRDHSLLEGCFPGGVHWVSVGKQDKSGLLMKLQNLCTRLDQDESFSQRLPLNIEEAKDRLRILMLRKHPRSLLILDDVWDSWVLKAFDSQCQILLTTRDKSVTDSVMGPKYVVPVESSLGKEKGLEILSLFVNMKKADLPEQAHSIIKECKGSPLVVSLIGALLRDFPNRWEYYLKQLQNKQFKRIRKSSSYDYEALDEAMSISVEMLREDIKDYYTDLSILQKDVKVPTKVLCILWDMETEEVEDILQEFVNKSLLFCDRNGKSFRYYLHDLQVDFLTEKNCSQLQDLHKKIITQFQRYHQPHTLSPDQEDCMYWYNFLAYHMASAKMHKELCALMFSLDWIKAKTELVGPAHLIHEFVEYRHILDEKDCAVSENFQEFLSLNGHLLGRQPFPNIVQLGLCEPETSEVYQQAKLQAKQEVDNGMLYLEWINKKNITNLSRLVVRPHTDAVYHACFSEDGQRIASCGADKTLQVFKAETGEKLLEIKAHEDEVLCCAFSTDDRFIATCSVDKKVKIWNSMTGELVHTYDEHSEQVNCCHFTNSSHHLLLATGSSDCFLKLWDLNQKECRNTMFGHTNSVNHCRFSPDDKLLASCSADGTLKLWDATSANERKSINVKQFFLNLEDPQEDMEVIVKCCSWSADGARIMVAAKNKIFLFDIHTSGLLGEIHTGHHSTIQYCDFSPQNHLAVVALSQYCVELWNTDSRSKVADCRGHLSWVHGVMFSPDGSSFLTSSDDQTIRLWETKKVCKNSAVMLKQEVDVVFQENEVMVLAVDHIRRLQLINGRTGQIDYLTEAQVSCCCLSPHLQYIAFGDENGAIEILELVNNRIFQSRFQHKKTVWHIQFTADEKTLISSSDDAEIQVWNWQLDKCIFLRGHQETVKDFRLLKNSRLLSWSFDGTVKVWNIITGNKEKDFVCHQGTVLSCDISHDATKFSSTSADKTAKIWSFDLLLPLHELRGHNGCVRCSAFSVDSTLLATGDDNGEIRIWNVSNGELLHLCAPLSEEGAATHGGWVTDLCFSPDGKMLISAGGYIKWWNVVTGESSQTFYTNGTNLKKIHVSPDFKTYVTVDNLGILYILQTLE
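Material: biochemical Apaf-1 apoptosome reconstitution. Medium: Hepes buffer, pH 7.5. Also added: cytochrome c activation, bis-DEVD rhodamine 110 substrate. Timing: 30 min compound preincubation, 50 min activation, room temperature. Measured by: rhodamine 110 fluorescence at Ex 480/Em 540 nm.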
Neddyl block – inhibitors of cullin neddylation, primary screen, biochemical, TR-FRET, uHTS, NAE and Ubc12; calls only at 25 µM; hit rate 0.58% among 360,000; AID 651699, 2012; in the data active means inhibition above about 36%
RAD54 branch – inhibitors of human RAD54 branch migration, primary screen, biochemical, fluorescence, single point; inhibition, % at 10.4 µM; AID 602329, 2012; hit rate 0.14% among 360,000; RAD54 Holliday junction branch migration, FAM/BHQ fluorescence; DNA repair and recombination protein RAD54-like (Homo sapiens), Q92698;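 active means mean normalized replicate activity at least 40 and at least half of replicates scoring 40 or more; inconclusive means only one of the two criteria met; inactive means mean below 40 and under half of replicates reaching 40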;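 further: 0% = median of neutral control wells and 100% = median of positive control wells; inhibitors cause a drop in the FAM fluorescence signal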
UBC13 polyUb – UBC13 polyubiquitin chain formation inhibitors, primary screen, biochemical, TR-FRET, uHTS. Ubiquitin-conjugating enzyme E2 N (Homo sapiens), P61088. inhibition, % at 20 µM. hit rate 0.47% among 330,000. AID 485273, 2010; in the data active means inhibition above about 45%, passing the limit was not always enough; inconclusive means no clear call, values can overlap the other calls
DNA binder FP – DNA-binding compounds via dye displacement, dose response, artefact control for RAD52 inhibitor project, biochemical, fluorescence polarization, cherry-pick. AC50, µM. shares compounds with RAD52 inh. hit rate 8% among 1,000. Salmon sperm DNA/acridine orange FP displacement. AID 652128, 2013;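 active means fitted half-maximal concentration for signal loss at or below twice the highest dose tested, in every separate run, actives reach about 64 µM in these data; inconclusive means runs disagree, or flat partial signal loss, or poor fit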
Starred values were filed as active, the others as inactive; i = inactive; ? = inconclusive; . = no result given; + = active, no number.

SMILES | FID counter | RAD52 inh | Apaf1 inhib | Neddyl block | RAD54 branch | UBC13 polyUb | DNA binder FP
C[C@@H]1CN([C@@H](C)CO)C(=O)Cc2cc(NC(=O)CCC(F)(F)F)ccc2O[C@H]1CN(C)Cc1ccc(-c2ccccc2)cc1 | . | 31.5 | . | . | 6.3 | . | .
CCN(Cc1ccccc1)c1ccc(/C=N/N=C(N)N)cc1 | 13.7 | 91.9* | 17.6 | i | 6.9 | 42.7 | i
C[C@@H]1CN([C@@H](C)CO)C(=O)c2c(c3ccccc3n2C)-c2ccccc2CO[C@H]1CN(C)C(=O)[C@@H](Cc1ccccc1)N(C)C | . | 25.7 | . | . | 4.9 | . | .
Cc1ccc(S(=O)(=O)N[C@@H]2CC[C@@H](CCNC(=O)C3CCCC3)O[C@H]2CO)cc1 | . | -4.7 | . | . | -8.5 | . | .
COc1ccc(/C=C/C(=O)NC(=S)NNC(=O)c2cc(OC)c(OC)c(OC)c2)cc1OC | -39.5 | -3.0 | 6.8 | i | -0.5 | -14.7 | .
CCCCCCCOC(=O)C[N+](C)(C)CCOC1CC2CCC1(C)C2(C)C (stereo not drawn) | 21.3 | 85.4* | . | i | . | . | i
CCN(CC)CCN(C(=O)c1ccc2ccccc2c1)c1nc2cc3c(cc2s1)OCO3 | 9.5 | 60.9* | 18.7 | i | -1.6 | 20.0 | i
CN1CCN(CCCNCc2cn(CCC#N)c3ccccc23)CC1 | 15.5 | 63.1* | 5.2 | i | 14.6 | 40.1 | i
CCNC(=O)/C(C#N)=C/c1c(N2CCCCCC2)nc2c(C)cccn2c1=O | -39.0 | 94.6* | 13.1 | i | 3.2 | 7.7 | i
Cc1cc2nc(N=C(N)N)nc(C)c2cc1C | 32.9 | 84.5* | . | i | ? | . | i
COc1cc(-c2cc(C(=O)Nc3cccc(S(=O)(=O)N(C)C)c3)c3ccccc3n2)cc(OC)c1OC | -34.1 | 0.5 | 17.6 | i | 6.6 | 11.6 | .
COc1cc(-c2ccc(N3C(c4ccsc4)=Cc4ccc(F)cc4C3c3c[nH]c4ccc(C#N)cc34)cc2)cc(OC)c1OC (stereo not drawn) | . | 71.0* | . | i | . | . | i
CNC12CCc3cc(OC)c(OC)c(c31)-c1cc3c(cc1C2)OCO3 (stereo not drawn) | . | 53.8* | . | . | . | . | i
O=S(=O)(c1cccs1)N1CN(Cc2cccs2)c2nc3ccccc3nc21 | -5.0 | . | 8.8 | + | . | -3.0 | .
CCN1CCN(c2cc(C)c3cc(NC(=S)N4CCN(c5ccccc5)CC4)ccc3n2)CC1 | 21.0 | -13.9 | 7.6 | i | 7.9 | 18.4 | .
Cc1cc(N2CCN(C)CC2)nc2ccc(NC(=S)N3CCN(c4ccccn4)CC3)cc12 | 34.1 | 70.6* | 12.3 | i | . | 1.0 | i
N#Cc1c(N)n(CCOC(=O)c2cccc([N+](=O)[O-])c2)c2nc3ccccc3nc12 | 2.7 | . | 17.0 | i | -0.3 | -29.4 | .
COCCNC(=S)Nc1ccc2nc(N3CCN(C)CC3)cc(C)c2c1 | 12.3 | 52.4* | 11.0 | i | 22.1 | 1.0 | i
CCCC#Cc1cnc2c(c1)C(=O)N([C@@H](C)CO)C[C@H](C)[C@H](CN(C)S(C)(=O)=O)O2 | . | 11.0 | . | . | -7.2 | . | .
C[C@H]1CN([C@@H](C)CO)C(=O)c2cc(NC(=O)C3CCCCC3)ccc2O[C@H]1CN(C)CC1CC1 | . | 4.1 | . | . | 12.6 | . | .
Cc1cc(N2CCCC2)nc2ccc(NC(=S)NCCCOC(C)C)cc12 | 17.4 | 57.6* | 5.4 | i | . | -19.8 | i
CCC(C)Sc1cccc(-c2nc3ccc(C)cn3c2NC2CCCCC2)c1 (stereo not drawn) | . | 0.3 | 27.9 | . | -7.9 | 33.5 | .
COCC#Cc1ccc([C@H]2[C@H]3CN(C(=O)C4CCOCC4)CC(=O)N3[C@H]2CO)cc1 | . | 0.6 | . | . | . | . | .
CCOC(=O)CCc1c(C)nc(SCc2ccc(C(=O)O)cc2)c(C#N)c1C | -31.4 | 96.5* | -9.4 | i | 2.1 | 10.1 | i
O=C(C[C@H]1CC[C@H]2[C@@H](COC[C@@H](O)CN2C(=O)Nc2ccc(C(F)(F)F)cc2)O1)NCC1CCCCC1 | . | 6.5 | . | . | -26.1 | . | .
SMILES | FID counter | RAD52 inh | Apaf1 inhib | Neddyl block | RAD54 branch | UBC13 polyUb | DNA binder FP
CC(C)N1CCc2c(sc(NC(=O)c3cc4cc([N+](=O)[O-])ccc4s3)c2C(N)=O)C1 | 5.4 | 56.5* | 30.3 | i | 23.4 | 7.2 | i
CN1CCN(c2nc3cc(C(F)(F)F)ccc3n3cccc23)CC1 | . | 66.5* | 32.3 | i | 40.4 | 8.0 | i
COc1ccccc1NC(=S)NC12CN3CN(CN(C3)C1)C2 | 2.9 | 79.2* | 1.1 | i | . | 0.4 | i
N#CC1=C(N)Oc2n[nH]c(-c3cccs3)c2C1c1ccncc1 (stereo not drawn) | 1.4 | -15.9 | -2.5 | i | -4.7 | -12.8 | .
CN/C(=C\[N+](=O)[O-])NCCSCc1ccc(CN(C)C)o1 | . | 60.7* | 30.7 | i | -10.2 | -21.0 | i
Cc1ccc(S(=O)(=O)Nc2cccc3c2O[C@@H](CN(C)Cc2ccc(C(=O)O)cc2)[C@H](C)CN([C@H](C)CO)C3=O)cc1 | . | 6.1 | . | . | 1.1 | . | .
C[C@@H]1CN([C@@H](C)CO)C(=O)c2cccc(NC(=O)Nc3ccc4c(c3)OCO4)c2O[C@@H]1CN(C)CC1CC1 | . | 27.7 | . | . | . | . | .
O=C(C[C@@H]1CC[C@@H]2[C@H](COC[C@H](O)CN2C(=O)c2ccccc2)O1)NCc1ccc(-c2ccccc2)cc1 | . | -7.8 | . | . | 8.3 | . | .
Nc1ccc2nc(-c3ccc(Cl)cc3)[nH]c2c1 | . | 50.9* | 27.1 | . | 7.3 | -2.5 | i
Cc1noc(C)c1NC(=O)Nc1ccc2c(c1)C(=O)N([C@H](C)CO)C[C@H](C)[C@H](CN(C)Cc1ccc3c(c1)OCO3)O2 | . | -6.4 | . | . | -0.7 | . | .
Cc1ccc(S(=O)(=O)Nc2ccc3c(c2)CC(=O)N([C@@H](C)CO)C[C@@H](C)[C@@H](CN(C)Cc2ccc(-c4ccccc4)cc2)O3)cc1 | . | 1.3 | . | . | 1.8 | . | .
C[C@@H]1CN([C@@H](C)CO)C(=O)c2cc(-c3cccnc3)cnc2O[C@@H]1CN(C)C(=O)C1CCOCC1 | . | 4.2 | . | . | -5.2 | . | .
C#CCOCCOCCOCCNc1nc(N2CCN(C(=O)[C@H]([C@@H](C)CC)n3cc([C@@H](N)CO)nn3)CC2)nc(N2CCN(C(=O)[C@H](CCCCN)n3cc([C@@H](N)CC(C)C)nn3)CC2)n1 | 42.8* | 51.6* | -0.7 | . | . | 9.5 | i
Cc1ccc2nc(N=C(N)N)nc(C)c2c1 | 7.5 | 51.5* | -10.1 | i | ? | -9.1 | i
CCCN1C[C@@H](C)[C@H](OC)CN(C)C(=O)c2cc(NC(=O)Nc3cccc(F)c3)ccc2OC[C@@H]1C | . | . | . | . | 5.0 | . | .
CC(C)C#Cc1ccc2c(c1)O[C@H](CN(C)Cc1cccnc1)[C@H](C)CN([C@H](C)CO)S2(=O)=O | . | 0.9 | . | . | -2.5 | . | .
N#Cc1cc2cc3c(cc2nc1NCCNC(=S)NCCCN1CCOCC1)OCO3 | 12.2 | 72.3* | 8.3 | . | . | 2.4 | i
COc1ccc(N2CCc3c(C)nc4c(OC)cc(OC)cc4c32)cc1 | 10.2 | 87.1* | 7.9 | i | . | 0.7 | i

Bioassay records (PubChem BioAssay)
